An excerpt weighted towards active compounds, which were near 1.8% of everything screened.
M4 antag: blocks acetylcholine activation of human M4 receptor; CHO-hM4 cells, ACh EC80, Fluo-8 calcium fluorescence; inhibition, % at 3 µM; 360,000 tested, 0.73% active; P08173;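 active = inhibition above its plate's cutoff, the mean inhibition of sample wells plus 3 SD, cut at about 27% in these data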;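 also: 0% = acetylcholine EC80 with DMSO and 100% = DMSO without agonist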
M5 PAM: potentiates acetylcholine response at human M5 receptor; P08912; CHO-K1 hM5, Fluo-8 calcium, ACh EC20 PAM; 0% = ACh EC20, 100% = ACh EC100; activation, % at 3 µM; 360,000 tested, 0.3% active; AID 624038;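 active = activation above the run cutoff, the mean activation of all test compounds plus 3 SD, cut at about 18% in these data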
Target sequence (P08912 whole entry, looked up): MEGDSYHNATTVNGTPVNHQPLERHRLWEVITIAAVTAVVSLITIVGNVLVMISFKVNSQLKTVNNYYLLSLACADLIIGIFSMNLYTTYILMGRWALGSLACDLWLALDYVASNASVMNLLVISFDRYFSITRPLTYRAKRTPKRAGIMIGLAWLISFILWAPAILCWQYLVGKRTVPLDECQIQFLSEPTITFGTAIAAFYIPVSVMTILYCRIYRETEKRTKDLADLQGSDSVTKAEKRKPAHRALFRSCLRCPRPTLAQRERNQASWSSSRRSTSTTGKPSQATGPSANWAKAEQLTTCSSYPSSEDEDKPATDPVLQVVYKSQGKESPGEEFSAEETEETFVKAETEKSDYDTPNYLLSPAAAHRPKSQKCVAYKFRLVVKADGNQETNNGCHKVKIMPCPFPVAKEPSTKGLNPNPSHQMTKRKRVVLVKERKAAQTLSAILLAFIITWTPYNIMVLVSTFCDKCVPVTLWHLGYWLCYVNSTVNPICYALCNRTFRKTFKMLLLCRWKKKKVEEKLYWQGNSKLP
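Probe or stimulus: acetylcholine, EC20 level; Assay system: human M5 receptor in CHO-K1 cells; Schedule: compound preincubation 140 s before EC20 acetylcholine addition; Technique: intracellular calcium via Fluo-8 fluorescence; Dosing: single-point, 3 µM nominal; Read-out basis: percent activation from peak-over-basal fluorescence ratio, scaled EC20-to-EC100 acetylcholine; Repeats: one well per compound, no replicates.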
M5 antag: antagonists of human muscarinic M5 receptor (CHRM5) | inhibition, % at 3 µM | CHO-hM5 cells, Fluo-8 calcium fluorescence, ACh EC80 | P08912 | 360,000 tested, 0.59% active;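 active = inhibition above a per-plate cutoff, the mean of that plate's test compounds plus 3 SD, cut at about 27% in these data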;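 also: 0% = acetylcholine EC80 with DMSO and 100% = DMSO without agonist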
M4 ag: CHRM4 agonism in calcium assay; CHO-K1 hM4/Gqi5, Fluo-8 calcium fluorescence; vehicle 0%, full acetylcholine response 100%; 360,000 tested, 0.14% active; activation, % at 3 µM; P08173;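 active = activation above the run mean over all test wells plus 3 SD, cut at about 32% in these data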;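 also: peak over basal fluorescence ratio per well then scaled between controls; 0% = DMSO wells and 100% = acetylcholine at EC100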
M5 ag: CHRM5 agonism in calcium assay; CHO-K1 hM5 cells, Fluo-8 calcium fluorescence; 0% DMSO wells, 100% maximal acetylcholine response; AID 624037; activation, % at 3 µM; 360,000 tested, 0.19% active;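 active = activation above the run's mean over test compounds plus 3 SD, cut at about 23% in these data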;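 also: signal is peak over basal fluorescence ratio across the kinetic read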
CHRM4 PAM: potentiates acetylcholine response at human M4 receptor | CHO-K1 hM4/Gqi5, Fluo-8 calcium fluorescence, ACh EC20; 0% = ACh EC20, 100% = maximal ACh | activation, % at 3 µM | 360,000 tested, 0.4% active | AID 624126;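 active = activation above its plate's cutoff, the mean activation of sample wells plus 3 SD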
Numbers without * were called inactive; · = no result shown.

SMILES | M4 antag | M5 PAM | M5 antag | M4 ag | M5 ag | CHRM4 PAM
COc1ccc(S(=O)(=O)N2CCC[C@H]2C(=O)N2CCC[C@H]2C(=O)N[C@@H](C)c2ccccc2)cc1C | -6.7 | -1.2 | -4.0 | -1.4 | -4.3 | 8.2
Cc1cnc(C(=O)N(c2ccc(N3CCOCC3)cc2)C2C(=O)Nc3ccccc3N=C2c2ccc(F)cc2)cn1 (stereo unspecified) | -21.2 | -3.9 | -1.4 | 1.4 | 0.4 | 1.7
Cc1ccc(S(=O)(=O)NC(=O)C2(C)CCN2C(=O)CCc2ccc(Cl)cc2Cl)nc1 (stereo unspecified) | -5.3 | 2.6 | -0.5 | 0.3 | 1.4 | 3.7
CCCCNc1c(-c2ccc(-c3cccc(Cl)c3)cc2)nc2ccccn12 | 9.0 | -18.1 | 15.5 | 4.8 | -1.9 | -14.7
c1ccc2sc(-c3ccncc3)nc2c1 | -1.8 | 32.0* | 28.4* | 1.5 | -3.3 | -0.3
COc1ccc(C(CNC(=O)c2cc3ccccc3cc2OC)N2CCCC2)cc1 (stereo unspecified) | -12.8 | 20.1* | -1.8 | 8.9 | -1.4 | 27.4
COc1ccc(NS(=O)(=O)NC(=O)c2c[nH]c3ccccc23)cc1 | -4.0 | 4.3 | -1.6 | 1.1 | -4.2 | 4.8
CCCCNc1c(-c2ccc(OC)c(SC3CCCCC3)c2)nc2cc(C)ccn12 | 28.6* | -13.1 | 14.6 | 7.4 | -7.8 | -12.1
CCOc1ccc(S(=O)(=O)NCCc2cn3ccccc3n2)cc1 | -1.7 | 3.1 | 11.5 | 1.7 | -5.3 | 15.9*
Cc1cc(SCC(=O)N2CCCC2=O)nc2c(C)cccc12 | -21.1 | 4.0 | -2.4 | 2.8 | -6.7 | 4.2
COc1ccc(S(=O)(=O)CCc2nnc(NC(=O)c3cccs3)s2)cc1 | 13.2 | -0.1 | 0.1 | 0.6 | -0.4 | 2.8
COc1ccc(N2CCN(S(=O)(=O)CCNC(=O)/C=C/c3ccccc3)CC2)cc1 | -13.2 | -5.7 | -0.6 | 6.4 | 1.6 | -3.8
Cc1ccc(S(=O)(=O)NC(CC(=O)OCc2ccccc2)C(=O)OCc2ccccc2)cc1 (stereo unspecified) | -6.8 | -4.9 | 1.6 | 3.9 | -1.5 | -7.0
CC1(C)CC(NC(=O)c2ccc(-c3ccc([N+](=O)[O-])cc3)o2)CC(C)(C)N1 | 3.3 | 5.5 | -8.2 | -0.1 | -6.1 | 19.9*
CCCCCCCCn1c2c(c(=N)c3ccccc31)CCC2 | 58.0* | -16.3 | 48.2* | 20.7 | -2.4 | -18.7
O=C1C2C3C=CC(CO)(O3)C2C(=O)N1c1ccccc1-c1ccccc1 (stereo unspecified) | 27.4* | 14.3 | -6.7 | 7.7 | 14.4 | -7.3
CCOC(=O)C1(CCCc2ccccc2)CCN(C2CCN(C(C)=O)CC2)CC1 | -7.9 | -35.9 | 30.1* | 1.4 | -18.8 | -8.8
CCN1CCN(c2ccc(NC(=O)c3cccc(OCc4ccccc4)c3)cc2)CC1 | 18.3 | -19.2 | 33.0* | 8.6 | -7.7 | -24.3
CCN(CC)C(=O)[C@H]1C[C@H](CC(=O)NCCN2CCOCC2)C(=O)N2CCc3c([nH]c4cc(-c5ccco5)ccc34)[C@]12C | -8.4 | -2.9 | -4.8 | 0.5 | 0.9 | -2.4
COc1ccc(CN(C)C(=O)c2cccc(Oc3ccccc3)c2)c(OC)c1OC | 2.7 | -13.0 | 29.8* | 11.3 | -2.4 | -8.4
Cc1ccccc1C(=O)N/N=C/c1ccc(Sc2ccccn2)o1 | -1.1 | 24.0* | 23.2 | 2.0 | 2.3 | 3.7
CC1CCCCN1C(C(=O)O)c1ccccc1 (stereo unspecified) | 3.2 | 0.9 | -11.0 | 0.3 | -5.9 | 4.8
COc1ccc(CN2C(=O)[C@H]3Cc4c([nH]c5ccccc45)C(C)(C)N3C2=O)cc1 | 9.7 | -7.4 | 18.7 | 16.0 | 0.8 | -6.1
CCOC(=O)c1ccc(NC(=S)N2CCCC(C(=O)OCC)C2)cc1 (stereo unspecified) | 4.6 | -5.8 | 17.0 | 3.0 | 22.7 | -2.8
Cc1cc(C)c2sc(C)[n+](CCCS(=O)(=O)[O-])c2c1 | -4.0 | -1.1 | -2.4 | 1.3 | 3.9 | -1.5
COc1ccccc1N1CCN(C(=O)c2ccc(-c3ccc(Cl)cc3)o2)CC1 | 1.5 | -11.1 | 8.4 | 5.7 | -4.1 | 3.5
O=C(Nc1ccc(F)cc1)Nc1cc(OCC(F)(F)F)cc(OCC(F)(F)F)c1 | 18.9 | -17.7 | 30.5* | 12.1 | 8.0 | -12.9
CCC(C(=O)NCCC(C)C)n1ccc2cc(S(=O)(=O)N3CCCCC3)ccc21 (stereo unspecified) | 10.6 | -11.6 | 33.8* | 17.8 | 0.2 | -13.7
N/C(Cc1nc(-c2ccc(Br)cc2)cs1)=N\O | -14.3 | 1.5 | 6.3 | 2.8 | -0.4 | 2.6

Source: PubChem BioAssay
